According to ChEMBL document CHEMBL1140132, “Virtual screening, identification, and biochemical characterization of novel inhibitors of the reverse transcriptase of human immunodeficiency virus type-1” (J Med Chem, 2008):
Calls of active or inactive are those of the source. The calls are words filed in the database; no cut-off is given here.

Key:
[1] = tested on: Human immunodeficiency virus 1; test: Antiviral activity against HIV1 infected in human 721.221 B lymphocytes assessed as inhibition of pseudovirus infection; conditions: Human immunodeficiency virus 1, 721.221
[2] = Selectivity index, ratio of inhibition of DNA dependent DNA polymerase activity of Escherichia coli DNA polymerase 1 Klenow fragment to inhibition of DNA dependent DNA polymerase activity of HIV1 BH10 recombinant reverse transcriptase p66/p51
Outline: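 Ratio of residual Klenow fragment DNA-dependent DNA polymerase activity to residual HIV-1 RT activity. Both enzymes were assayed side by side under identical conditions: activated herring sperm DNA at 20 µg/mL, all four dNTPs, 37 °C, 1% DMSO, compound at 50 µg/mL.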

[3] = tested on: Escherichia coli; test: Inhibition of DNA dependent DNA polymerase activity of Escherichia coli DNA polymerase 1 Klenow fragment assessed as residual enzyme activity at 50 ug/ml relative to control
[4] = tested on: Human immunodeficiency virus 1; test: Antiviral activity against HIV1 infected in human 293T cells assessed as inhibition of pseudovirus infection; assay type: functional, organism-based; conditions: Human immunodeficiency virus 1, HEK-293T
[5] = tested on: Human immunodeficiency virus 1; test: Antiviral activity against HIV1 infected in 8186 T cells; assay type: functional, organism-based; conditions: Human immunodeficiency virus 1, T-cell
[6] = tested on: Human immunodeficiency virus 1; test: Antiviral activity against HIV1 infected in human CEM cells; assay type: functional, organism-based; conditions: Human immunodeficiency virus 1, CCRF-CEM
[7] = tested on: Human immunodeficiency virus 1; test: Antiviral activity against HIV1 infected in human 293T cells; assay type: functional, organism-based; conditions: Human immunodeficiency virus 1, HEK-293T
[8] = target: Human immunodeficiency virus type 1 reverse transcriptase (Human immunodeficiency virus 1) (UniProt Q72547); test: Inhibition of HIV1 BH10 recombinant reverse transcriptase p66/p51 RNase H activity assessed as residual enzyme activity
Outline: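 FRET RNase H assay: RT at 6 nM with 1 mM DTT, incubated with a fluorescein-RNA/DNA-dabcyl hybrid substrate ± inhibitor for 30 min at 37 °C. Hydrolysis is read as emitted fluorescence, in triplicate. Residual activity is relative to the inhibitor-free control.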

[9] = tested on: Human immunodeficiency virus type 1 reverse transcriptase (Human immunodeficiency virus 1), Q72547 [L100I,K103N]; test: Inhibition of DNA dependent DNA polymerase activity of HIV1 reverse transcriptase L100I/K103N mutant expressed in Escherichia coli DH5alpha
Outline: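 DDDP assay on activated herring sperm DNA (20 µg/mL final) with all four dNTPs, at 37 °C with 1% DMSO. Inhibitor in DMSO is premixed into the buffer before RT is added. Read-out is dNTP incorporation. Dose-response is fitted to a four-parameter logistic for IC50. Values are means of three independent experiments.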

[10] = tested on: Human immunodeficiency virus 2; test: Inhibition of DNA dependent DNA polymerase activity of HIV2 recombinant reverse transcriptase at 140 uM
[11] = Selectivity index, ratio of CC50 for human 721.221 cells to IC50 for HIV1 pseudovirus infection; assay type: functional
Outline: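 CC50 in 721.221 cells from a 72 h XTT viability assay, divided by IC50 against infection by VSV-G-pseudotyped HIV-1 GFP reporter virus. For the infection assay, cells were infected with 5.6 µg/mL Polybrene and 1% DMSO in RPMI, then fixed at 48–72 h and analysed by flow cytometry. IC50 came from a four-parameter logistic fit.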

[12] = target: T1, Human immunodeficiency virus type 1 reverse transcriptase (Human immunodeficiency virus 1, UniProt Q72547); test: Inhibition of RNA dependent DNA polymerase activity of HIV1 BH10 recombinant reverse transcriptase p66/p51 assessed as residual enzyme activity
Outline: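 Recombinant RT RNA-dependent DNA polymerase activity measured as [3H]dTTP incorporation into poly(rA)n·oligo(dT)12-18 at 37 °C in 1% DMSO. Inhibitor was mixed into buffer before RT was added. Compound present at 50 µg/mL final.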

[13] = target: T1, Human immunodeficiency virus type 1 reverse transcriptase; test: Inhibition of DNA dependent DNA polymerase activity of HIV1 BH10 recombinant reverse transcriptase p66/p51 assessed as residual enzyme activity
Outline: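 Recombinant RT DNA-dependent DNA polymerase assay at 37 °C in 1% DMSO, with the inhibitor premixed into buffer before RT was added. Template was activated herring sperm DNA, 20 µg/mL final, with all four dNTPs. Compound present at 50 µg/mL final.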

[14] = tested on: Human immunodeficiency virus 2; test: Inhibition of RNA dependent DNA polymerase activity of HIV2 recombinant reverse transcriptase at 140 uM
[15] = target: Human immunodeficiency virus type 1 reverse transcriptase (Human immunodeficiency virus 1, UniProt Q72547, Y181C); test: Inhibition of RNA dependent DNA polymerase activity of HIV1 reverse transcriptase Y181C mutant expressed in Escherichia coli BL21
[16] = Cytotoxicity against human 721.221 cells after 72 hrs by XTT assay; assay type: cell-based
Outline: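 721.221 B lymphocytes incubated 72 h at 37 °C with a range of inhibitor concentrations, each concentration in triplicate. Viability read by XTT absorbance at 450 nm, with 620 nm reference. CC50 is the concentration reducing viability by 50% versus the inhibitor-free control.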

[17] = target: T1, Human immunodeficiency virus type 1 reverse transcriptase; test: Inhibition of RNA dependent DNA polymerase activity of HIV1 BH10 recombinant reverse transcriptase p66/p51 assessed as residual enzyme activity at 616 nM using dTTP substrate by steady state kinetic assay
[18] = target: T1, Human immunodeficiency virus type 1 reverse transcriptase; test: Inhibition of RNA dependent DNA polymerase activity of HIV1 BH10 recombinant reverse transcriptase p66/p51 assessed as residual enzyme activity at 616 nM using rA.dT substrate by steady state kinetic assay
[19] = target: Human immunodeficiency virus type 1 reverse transcriptase (Human immunodeficiency virus 1) (UniProt Q72547); test: Inhibition of RNA dependent DNA polymerase activity of HIV1 BH10 recombinant reverse transcriptase p66/p51 assessed as residual enzyme activity at 616 nM using variable enzyme levels by steady state kinetic assay relative to control

SMILES	IC50 [1]	Ratio [2]	Activity [3]	also measured
S=C(NCc1ccco1)N1CCO[C@H](COc2cncc(Cl)c2)C1	> 20000 nM	–	–	–
Cc1ccc(NC(=S)N2CCc3c([nH]c4ccccc34)C2)c(Cl)c1	> 20000 nM	–	–	–
CCCOCCCNC(=S)Nc1ccc(F)cc1Br	–	1.2	47.6%	–
Cc1ccc(CCN2C(=O)CS[C@@H]2c2ccc(C)o2)cc1	> 20000 nM	–	–	–
CCCOCCCNC(=S)Nc1cccc(OC)c1	–	3.2	98.7%	–
C[C@H](NC(=S)Nc1ccc(Cl)cc1)c1ccccc1	4000 nM	–	–	–
CCCOCCCNC(=S)Nc1ccc(Br)c(Cl)c1	–	0.2	1%	–
CCCOCCCNC(=S)Nc1ccc(C(C)(C)C)cc1	–	0.4	13.8%	–
CCCOCCCNC(=S)Nc1ccc(N(C)C)cc1	–	0.2	11.1%	–
CCCOCCCNC(=S)Nc1cc(F)ccc1F	–	0.6	47.5%	–
CCCOCCCNC(=S)Nc1ccc(Br)cc1	–	1.7	48.4%	–
Cc1ccnc2c1NC(=O)c1cccnc1N2C1CC1 [NEVIRAPINE]	–	–	47.5%	IC50 [4]: 14 nM; IC50 [5]: 40 nM; IC50 [6]: 24 nM; IC50 [7]: 50 nM; Activity [8]: inactive; Activity [9]: Active; Activity [10]: inactive
CCCCc1ccc(NC(=S)NCCCOCCC)c(C)c1	–	0.2	4.5%	–
CCCOCCCNC(=S)Nc1ccc(Br)c(C)c1	–	0.6	14.4%	–
CCCOCCCNC(=S)Nc1ccccc1OCC	430 nM	5.4	87.1%	–
S=C(NCc1ccco1)NC1CCCCC1	> 20000 nM	–	–	–
Cc1cc(NC(=S)NCCC2=CCCCC2)ccc1Br	230 nM	–	–	–
CCCOCCCNC(=S)Nc1ccccc1Cl	–	1.2	59.3%	–
CC(C)(C)CNC(=O)Nc1cc(C(F)(F)F)cc(C(F)(F)F)c1	> 20000 nM	–	–	–
CCCOCCCNC(=S)Nc1cc(C)c(C)cc1C	–	2.9	64.4%	–
CCCOCCCNC(=S)Nc1cc(C)ccc1OC	890 nM	4.3	71.7%	–

SMILES	IC50 [1]	Ratio [2]	Activity [3]	also measured
CCCOCCCNC(=S)Nc1cccc(C#N)c1	–	1.1	75.2%	–
CCOC(=O)CCN(Cc1ccco1)C(=S)Nc1cccc(OC)c1	> 20000 nM	–	–	–
COc1cccc(CCNC(=S)Nc2ccc(Br)c(C)c2)c1OC	7700 nM	–	–	–
CCCOCCCNC(=S)Nc1ccc(Cl)cc1Cl	–	0.2	13.2%	–
CCOC(=O)CCCNC(=S)Nc1ccc(Cl)c(C(F)(F)F)c1	1600 nM	–	–	–
CCCOCCCNC(=S)Nc1ccc(Cl)c(C(F)(F)F)c1	–	0.5	2.2%	–
S=C(NCc1ccco1)Nc1ccc(Cl)cc1	> 20000 nM	–	–	–
COc1ccccc1NC(=S)NCc1ccco1	> 20000 nM	–	–	–
C=CCOc1nc(OCC=C)nc(OC[C@@H]2CN(C(=S)NCc3ccco3)CCO2)n1	> 20000 nM	–	–	–
CCCOCCCNC(=S)Nc1ccc(Cl)cc1C	2600 nM	–	47.5%	–
CCCOCCCNC(=S)Nc1cc(OC)ccc1OC	3000 nM	–	–	–
CCCOCCCNC(=S)Nc1cc(Cl)ccc1OC	320 nM	3.2	50.8%	–
COc1ccc(CCn2cc(NC(=O)CCc3ccoc3)cn2)cc1OC	> 20000 nM	–	–	–
CCCOCCCNC(=S)Nc1cccc(C(=O)OCC)c1	–	1.2	56.6%	–
O=S(=O)(Nc1n[nH]cc1Br)c1cccc2nsnc12	370 nM	–	–	Ratio CC50/IC50 [11]: >446; IC50 [12]: 2800 nM; IC50 [13]: 3300 nM; Activity [8]: inactive; Activity [9]: Active; inhibition [14]: 50%; IC50 [15]: 20000 nM
CCCCc1ccc(NC(=S)NCCCOCCC)cc1	–	2.4	74.2%	–
CCCOCCCNC(=S)Nc1cccc(Cl)c1C	–	0.4	10.8%	–
CCCOCCCNC(=S)Nc1ccc(C(=O)OC)cc1	–	0.2	2.6%	–
CCCOCCCNC(=S)Nc1cc(OC)c(Cl)cc1OC	170 nM	7.4	62.2%	CC50 at 72 h [16]: 58000 nM; Ratio CC50/IC50 [11]: 345; IC50 [12]: 510 nM; IC50 [13]: 940 nM; Activity [8]: inactive; Activity [9]: Active; inhibition [14]: 50%; IC50 [15]: 70000 nM; Ki [17]: 1100 nM; Ki [18]: 1800 nM; Activity [19]: 59%
CCCOCCCNC(=S)Nc1cc(C)ccc1Cl	670 nM	4.4	76.5%	–
